Test results taken from PMC9282716 (Cell reports, 2022).
Where two headings read alike, the source gives them in different places. Each block holds one molecule with its values, some of them ahead of it.

What was measured:
[1] = tested on: Hs68 cells; assay: TR-FRET cAMP assay in normal fibroblast cell line Hs68; type: cell-based, human; details: 10 μM agonist, Hs68 fibroblasts
[2] = target: T1, EP2 receptor (Homo sapiens, UniProt P43116); assay: cell-based; type: cell-based
[3] = target: T1, EP2 receptor; assay: Cell-based TR-FRET cAMP assay in BE
[4] = tested on: EP2-deleted SK-N-AS cells; assay: TR-FRET cAMP assay in EP2 knockout SK-N-AS cell lines; type: cell-based, human; details: read-out: PGE2 EC50 for cAMP
Summary of the method: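 EP2-knockout SK-N-AS lines were made with lentiCRISPRv2 sgRNAs, selected with puromycin (2 µg/mL) and verified by sequencing. […] After lysis with cAMP-d2 and anti-cAMP cryptate and 1 h at RT, TR-FRET was read (ex 340 nm; em 665/590 nm), n = 4. EC50 came from concentration–response curves.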

T1 sequence (P43116 whole entry): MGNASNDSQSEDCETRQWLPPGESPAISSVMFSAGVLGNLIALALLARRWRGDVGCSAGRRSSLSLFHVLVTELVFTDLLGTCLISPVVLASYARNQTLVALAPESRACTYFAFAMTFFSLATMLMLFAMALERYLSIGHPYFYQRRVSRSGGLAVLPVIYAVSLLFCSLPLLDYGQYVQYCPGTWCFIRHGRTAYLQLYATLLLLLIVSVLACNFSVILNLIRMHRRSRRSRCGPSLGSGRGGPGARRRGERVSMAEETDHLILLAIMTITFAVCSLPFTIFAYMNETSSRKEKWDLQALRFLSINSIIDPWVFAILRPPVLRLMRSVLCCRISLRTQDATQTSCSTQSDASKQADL

SMILES: O=C1CC[C@H](/C=C/[C@@H](O)Cc2ccccc2)N1CCCCCCc1nn[nH]n1 [CAY10598]
cAMP production [1]: more cAMP production than EP2 agonist butaprost and PGE2

EC50 ([2]; agonist EC50 for cAMP induction, SK-N-AS cells, n = 4): 170 nM
EC50 [3]: 470 nM
SMILES: CCCC1([C@H](O)C/C=C/[C@H]2[C@H](O)CC(=O)[C@@H]2CCCCCCC(=O)OC)CCC1 [butaprost]

IC50, inhibition of PGE2-induced cAMP production [2]: no effect
SMILES: CCOc1c2c(c(OCC)c3ccccc13)C(=O)N(c1ccc(CC(=O)NS(=O)(=O)c3ccccc3)cc1)C2 [GW627368X]

EC50 ([4]; Homo sapiens, SK-N-AS): > 10000 nM
EC50 ([4]; EP2 KO2 SK-N-AS cell line): > 10000 nM
SMILES: CCCCC[C@H](O)/C=C/[C@H]1[C@H](O)CC(=O)[C@@H]1C/C=C\CCCC(=O)O [PGE2, Prostaglandin E2]
